Test results from ChEMBL document CHEMBL1141682, “Discovery of novel potent and selective dipeptide hepatitis C virus NS3/4A serine protease inhibitors” (Bioorg Med Chem Lett, 2008).
Values belong to the molecule of their own block, whether it stands above or below them.

Columns and labels:
[1] = Metabolic stability in human liver microsomess after 15 mins at 5 uM; type: ADME, Microsome; conditions: liver microsomes
Outline: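 Compound at 5 µM was incubated with human liver microsomes for 15 min at 37 °C. Stability is expressed as percent of compound metabolized.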

Hepatitis C virus = assay: Inhibition of HCV replication in human HuH7-Rep cells containing subgenomic bicistronic clone; type: functional, organism-based, Hepacivirus hominis; conditions: Huh-7
Outline: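 Huh7 cells carried the subgenomic bicistronic replicon clone ET with a luciferase reporter. EC50 is the concentration that cut luciferase signal by 50% relative to untreated control.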

[2] = Inhibition of full length HCV NS3/4A protease; design: species or system Hepacivirus hominis
Outline: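 Full-length recombinant genotype 1 NS3 protease was run with a truncated NS4A cofactor in a biochemical assay. Inhibition constants (Ki) are reported.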

MT4 = assay: Cytotoxicity against human MT4 cells by LTR-luciferase assay; type: functional
Outline: (§1)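 Cytotoxicity was tested in MT4-LTR-Luc and Huh7-CMV-Luc reporter cell lines. Results are given as CC50.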

[3] = Tmax in Sprague-Dawley rat at 10 mg/kg, po; type: ADME, organism-based; design: dose 10 mg/kg, route oral; conditions: in vivo
Outline: (§2)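 Male SD rats (n = 2 per route) got a single dose: 2 mg/kg IV in 20% hydroxypropyl-β-cyclodextrin, or 10 mg/kg oral in 50% PEG400 with 2.5% vitamin E-TPGS. Plasma was sampled out to 8 h. Heart and liver levels were taken at 8 h. Oral half-life was fitted over 2–8 h. Bioavailability compares oral against IV exposure.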

[4] = Drug level in Sprague-Dawley rat liver at 2 mg/kg, iv after 8 hrs; type: ADME, organism-based; design: dose 2 mg/kg, route intravenous; conditions: read-out: Drug uptake; outline: as §2
[5] = Permeability from apical to basolateral side of human Caco-2 cells; type: ADME, cell-based
[6] = Plasma concentration in Sprague-Dawley rat at 10 mg/kg, po after 8 hrs; type: ADME, organism-based; design: dose 10 mg/kg, route oral; outline: as §2
[7] = Half life (2 to 8 hrs) in Sprague-Dawley rat at 2 mg/kg, iv; type: ADME, organism-based; design: dose 2 mg/kg, route intravenous; conditions: in vivo
Huh-7 = assay: Cytotoxicity against human HuH7 cells by CMV-luciferase assay; type: functional; outline: as §1
[8] = Plasma concentration in Sprague-Dawley rat at 10 mg/kg, po after 1 hr; type: ADME, organism-based; design: dose 10 mg/kg, route oral; outline: as §2
[9] = Plasma concentration in Sprague-Dawley rat at 2 mg/kg, iv after 1 hr; type: ADME, organism-based; design: dose 2 mg/kg, route intravenous; outline: as §2
[10] = Plasma concentration in Sprague-Dawley rat at 10 mg/kg, po after 4 hrs; type: ADME, organism-based; design: dose 10 mg/kg, route oral; outline: as §2
[11] = Plasma concentration in Sprague-Dawley rat at 2 mg/kg, iv after 8 hrs; type: ADME, organism-based; design: dose 2 mg/kg, route intravenous; outline: as §2
[12] = Plasma concentration in Sprague-Dawley rat at 10 mg/kg, po after 2 hrs; type: ADME, organism-based; design: dose 10 mg/kg, route oral; outline: as §2
[13] = Plasma concentration in Sprague-Dawley rat at 2 mg/kg, iv after 4 hrs; type: ADME, organism-based; design: dose 2 mg/kg, route intravenous; outline: as §2
[14] = AUC (0 to infinity) in Sprague-Dawley rat at 10 mg/kg, po; type: ADME, organism-based; design: time infinity, dose 10 mg/kg, route oral; conditions: plasma; outline: as §2
[15] = Plasma concentration in Sprague-Dawley rat at 2 mg/kg, iv after 0.12 hrs; type: ADME, organism-based; design: dose 2 mg/kg, route intravenous; outline: as §2
[16] = AUC (0 to 8 hrs) in Sprague-Dawley rat at 10 mg/kg, po; type: ADME, organism-based; design: time < 8 hr, dose 10 mg/kg, route oral; conditions: plasma; outline: as §2
[17] = Plasma concentration in Sprague-Dawley rat at 2 mg/kg, iv after 0.33 hrs; type: ADME, organism-based; design: dose 2 mg/kg, route intravenous; outline: as §2
Rattus norvegicus [18] = assay: Clearance in Sprague-Dawley rat at 2 mg/kg, iv; type: ADME, organism-based; design: dose 2 mg/kg, route intravenous; conditions: in vivo; outline: as §2
[19] = AUC (0 to 8 hrs) in Sprague-Dawley rat at 2 mg/kg, iv; type: ADME, organism-based; design: time < 8 hr, dose 2 mg/kg, route intravenous; conditions: plasma; outline: as §2
[20] = Plasma concentration in Sprague-Dawley rat at 2 mg/kg, iv after 2 hrs; type: ADME, organism-based; design: dose 2 mg/kg, route intravenous; outline: as §2
[21] = Drug level in Sprague-Dawley rat heart at 10 mg/kg, po after 8 hrs; type: ADME, organism-based; design: dose 10 mg/kg, route oral; outline: as §2
[22] = Plasma concentration in Sprague-Dawley rat at 10 mg/kg, po after 0.5 hrs; type: ADME, organism-based; design: dose 10 mg/kg, route oral; outline: as §2
[23] = Drug level in Sprague-Dawley rat liver at 10 mg/kg, po after 8 hrs; type: ADME, organism-based; design: dose 10 mg/kg, route oral; conditions: read-out: Drug uptake; outline: as §2
Rattus norvegicus [24] = assay: AUC (0 to infinity) in Sprague-Dawley rat at 2 mg/kg, iv; type: ADME, organism-based, Plasma; design: time infinity, dose 2 mg/kg, route intravenous; conditions: in vivo; outline: as §2
[25] = Cmax in Sprague-Dawley rat at 10 mg/kg, po; type: ADME, organism-based; design: dose 10 mg/kg, route oral; conditions: in vivo; outline: as §2
[26] = Oral bioavailability in Sprague-Dawley rat at 10 mg/kg, po; type: ADME, organism-based; conditions: in vivo; outline: as §2
[27] = Drug level in Sprague-Dawley rat heart at 2 mg/kg, iv after 8 hrs; type: ADME, organism-based; design: dose 2 mg/kg, route intravenous; conditions: read-out: Drug uptake; outline: as §2
[28] = Half life (2 to 8 hrs) in Sprague-Dawley rat at 10 mg/kg, po; type: ADME, organism-based; design: dose 10 mg/kg, route oral; conditions: in vivo; outline: as §2
[29] = Volume of distribution in steady state in Sprague-Dawley rat at 2 mg/kg, iv; type: ADME, organism-based; design: dose 2 mg/kg, route intravenous; conditions: in vivo, read-out: Vdss; outline: as §2

metabolized at 0.25 h, 5 µM [1]: 82.4%
EC50 (Hepatitis C virus): 23.9 nM
Ki [2]: 0.4 nM
Compound: COc1ccc2c(O[C@@H]3C[C@H]4C(=O)N[C@]5(C(=O)NS(=O)(=O)C6CC6)C[C@H]5/C=C\CCCCCC(=O)N4C3)cc(-c3nc(C(C)C)cs3)nc2c1

EC50 (Hepatitis C virus): 5.84 nM
Ki [2]: 2.8 nM
Compound: COc1ccc2c(O[C@@H]3C[C@H]4C(=O)N[C@]5(C(=O)NS(=O)(=O)C6CC6)C[C@H]5/C=C\CCCCCCC(=O)N4C3)cc(-c3nc(C(C)C)cs3)nc2c1C

metabolized at 0.25 h, 5 µM [1]: 98%
EC50 (Hepatitis C virus): 18 nM
Ki [2]: 0.65 nM
Compound: COc1ccc2c(O[C@@H]3C[C@H]4C(=O)N[C@]5(C(=O)NS(=O)(=O)C6CC6)C[C@H]5/C=C\CCCCCCC(=O)N4C3)cc(-c3nc(C(C)C)cs3)nc2c1

EC50 (Hepatitis C virus): 1980 nM
Ki [2]: 46 nM
Compound: COc1ccc2c(O[C@@H]3C[C@H]4C(=O)N[C@]5(C(=O)O)C[C@H]5/C=C\CCCCCCC(=O)N4C3)cc(-c3csc(NC(C)C)n3)nc2c1

metabolized at 0.25 h, 5 µM [1]: 98.4%
EC50 (Hepatitis C virus): 4.37 nM
Ki [2]: 0.5 nM
Compound: COc1ccc2c(O[C@@H]3C[C@H]4C(=O)N[C@]5(C(=O)NS(=O)(=O)C6CC6)C[C@H]5/C=C\CCCCCCC(=O)N4C3)cc(-c3nccs3)nc2c1C

metabolized at 0.25 h, 5 µM [1]: 50.2%
EC50 (Hepatitis C virus): 3.55 nM
Ki [2]: 0.2 nM
Compound: COc1ccc2c(O[C@@H]3C[C@H]4C(=O)N[C@]5(C(=O)NS(=O)(=O)C6CC6)C[C@H]5/C=C\CCCCCC(=O)N4C3)cc(-c3nc(C(C)C)cs3)nc2c1C

EC50 (Hepatitis C virus): 3.97 nM
Ki [2]: 0.5 nM
Compound: COc1ccc2c(O[C@@H]3C[C@H]4C(=O)N[C@]5(C(=O)NS(=O)(=O)C6CC6)C[C@H]5/C=C\CCCCCCC(=O)N4C3)cc(-c3cscn3)nc2c1

EC50 (Hepatitis C virus): 5040 nM
Ki [2]: 18 nM
Compound: COc1ccc2c(O[C@@H]3C[C@H]4C(=O)N[C@]5(C(=O)O)C[C@H]5/C=C\CCCCCCC(=O)N4C3)cc(-c3nc(C(C)C)cs3)nc2c1

metabolized at 0.25 h, 5 µM [1]: 100%
EC50 (Hepatitis C virus): 1.9 nM
Ki [2]: 0.1 nM
Compound: COc1ccc2c(O[C@@H]3C[C@H]4C(=O)N[C@]5(C(=O)NS(=O)(=O)C6CC6)C[C@H]5/C=C\CCCCCCC(=O)N4C3)cc(-c3nccs3)nc2c1Br

metabolized at 0.25 h, 5 µM [1]: 42.6%
Tmax [3]: 0.75 h
concentration at 8 h [4]: 3660 ng/g
Papp A→B [5]: 11.1 ×10⁻⁶ cm/s
concentration at 8 h [6]: 133 ng/mL
half-life [7]: 2.49 h
concentration at 1 h [8]: 693 ng/mL
concentration at 1 h [9]: 449 ng/mL
concentration at 4 h [10]: 363 ng/mL
concentration at 8 h [11]: 53 ng/mL
concentration at 2 h [12]: 632 ng/mL
concentration at 4 h [13]: 139 ng/mL
AUC(0-inf) [14]: 3610 ng·h/mL
concentration at 0.12 h [15]: 1500 ng/mL
AUC(0-t) at 8 h [16]: 3070 ng·h/mL
concentration at 0.33 h [17]: 708 ng/mL
CL (Rattus norvegicus [18]): 65.7 mL/min/kg
AUC(0-t) at 8 h [19]: 1960 ng·h/mL
EC50 (Hepatitis C virus): 3.76 nM
concentration at 2 h [20]: 290 ng/mL
concentration at 8 h [21]: 35.8 ng/g
concentration at 0.5 h [22]: 698 ng/mL
concentration at 8 h [23]: 7660 ng/g
AUC (Rattus norvegicus [24]): 2154 ng·h/mL
Cmax [25]: 715 ng/mL
Ki [2]: 0.2 nM
bioavailability [26]: 31%
concentration at 8 h [27]: 15.1 ng/g
half-life [28]: 2.73 h
Vd [29]: 2.75 L/kg
Compound: COc1ccc2c(O[C@@H]3C[C@H]4C(=O)N[C@]5(C(=O)NS(=O)(=O)C6(C)CC6)C[C@H]5/C=C\CCCCCC(=O)N4C3)cc(-c3nc(C(C)C)cs3)nc2c1Cl
CC50 (MT4): > 20000 nM
CC50 (Huh-7): > 20000 nM

metabolized at 0.25 h, 5 µM [1]: 28.8%
EC50 (Hepatitis C virus): 14.1 nM
Ki [2]: 0.4 nM
Compound: COc1ccc2c(O[C@@H]3C[C@H]4C(=O)N[C@]5(C(=O)NS(=O)(=O)C6(C)CC6)C[C@H]5/C=C\CCCCCC(=O)N4C3)cc(-c3nc(C(C)C)cs3)nc2c1C

metabolized at 0.25 h, 5 µM [1]: 100%
EC50 (Hepatitis C virus): 16.8 nM
Ki [2]: 1 nM
Compound: COc1ccc2c(O[C@@H]3C[C@H]4C(=O)N[C@]5(C(=O)NS(=O)(=O)C6CC6)C[C@H]5/C=C\CCCCCCC(=O)N4C3)cc(-c3nccs3)nc2c1

metabolized at 0.25 h, 5 µM [1]: 91.5%
EC50 (Hepatitis C virus): 20.4 nM
Ki [2]: 0.9 nM
Compound: COc1ccc2c(O[C@@H]3C[C@H]4C(=O)N[C@]5(C(=O)NS(=O)(=O)C6CC6)C[C@H]5/C=C\CCCCCCC(=O)N4C3)cc(-c3csc(NC(C)C)n3)nc2c1

EC50 (Hepatitis C virus): 11.7 nM
Ki [2]: 0.4 nM
Compound: COc1ccc2c(O[C@@H]3C[C@H]4C(=O)N[C@]5(C(=O)NS(=O)(=O)C6CC6)C[C@H]5/C=C\CCCCCC(=O)N4C3)cc(-c3nc(C(C)C)cs3)nc2c1Cl

metabolized at 0.25 h, 5 µM [1]: 28.5%
EC50 (Hepatitis C virus): 1.63 nM
Ki [2]: 0.3 nM
Compound: COc1ccc2c(O[C@@H]3C[C@H]4C(=O)N[C@]5(C(=O)O)C[C@H]5/C=C\CCCCC[C@H](NC(=O)OC5CCCC5)C(=O)N4C3)cc(-c3csc(NC(C)C)n3)nc2c1 [CILUPREVIR]
